Published values pooled from the literature.
Target: Calcium/calmodulin-dependent protein kinase kinase 2 (CAMKK2, Homo sapiens, UniProt Q96RR4)

With `c1cncc(-c2cccc(Nc3nccc(NC4CCCCC4)n3)c2)c1` the remaining binding was 69% (binding; competition with immobilised ligand; 10 µM).
The remaining binding of `N#Cc1ccc(Nc2ccc3[nH]c(=O)[nH]c3c2)c(Cl)c1` is reported as 91% (cell-free assay; competition with immobilised ligand; 1 µM).
`Cc1cnc(Nc2ccc(C(=O)N3CCC(N4CCCC4)CC3)cc2)nc1-c1cc2ccccc2s1` has a remaining binding of 81% (binding; competition with immobilised ligand; 1 µM).
`CO[C@@H](C)c1c(Nc2ccc([C@H](N(C)C(=O)C3CCS(=O)(=O)CC3)C(F)(F)F)cc2)cnc2cc(Cl)nn12` gave a remaining binding of 80% (cell-free assay; competition with immobilised ligand; 1 µM).
With `CNC(=O)[C@@H]1CC[C@@H](n2c(-c3ccc4cnccc4c3)nc3ccc(C(=O)NCc4cccc(C(N)=O)c4)cc32)C1` the remaining binding was 85% (binding; competition with immobilised ligand; 1 µM).
`C[C@H](c1ccc(F)cc1)N(Cc1cccc(C(=O)O)c1)C(=O)c1cnc2ccccc2c1` has a remaining binding of 95% (cell-free assay; competition with immobilised ligand; 1 µM).
`O=C(c1ccc(Nc2ncc(Cl)c(-c3ccc(Cl)s3)n2)cc1)N1CCC(N2CCCC2)CC1` gave a remaining binding of 65% (binding; competition with immobilised ligand; 1 µM).
For `N[C@H]1CCN(c2nccc(-c3cnn4ncccc34)n2)C1`, the remaining binding was 100% (binding; 1 µM).
`COc1cccc(CNC(=O)c2nc3scc(COCc4ccc(C(=O)O)cc4)c3c(=O)[nH]2)c1` has a remaining binding of 100% (cell-free assay; competition with immobilised ligand; 1 µM).
With `CCN1CCN(Cc2ccc(C(=O)Nc3ccc(C)c(Oc4ccc5c(c4)CC(=O)N5)c3)cc2C(F)(F)F)CC1` the remaining binding was 96% (binding; competition with immobilised ligand; 1 µM).
`CN(c1nccc(-c2cnn3ncccc23)n1)C1CC1` gave a remaining binding of 100% (binding; 1 µM).
With `FC(F)(F)Oc1cccc(-c2cnc3ccc(-c4ccncc4)nn23)c1` the remaining binding was 55% (cell-free assay; competition with immobilised ligand; 5 µM).
`C[C@H]1CCN(c2nccc(-c3cnn4ncccc34)n2)C1` has a remaining binding of 74% (binding; 1 µM).
The remaining binding of `C[C@@H](c1cccc(C#N)c1)n1cc(Cl)cc(C(N)=O)c1=N` is reported as 100% (cell-free assay; competition with immobilised ligand; 1 µM).
For `CN(C)c1nccc(-c2cnn3ncccc23)n1`, the remaining binding was 82% (binding; 1 µM).
`CO[C@H]1CC[C@H](CNc2ccc(S(=O)(=O)NC(=O)c3ccc(N4CCN(CC5=C(c6ccc(Cl)cc6)CC(C)(C)CC5)CC4)cc3Oc3cnc4[nH]ccc4c3)cc2[N+](=O)[O-])CC1` has a remaining binding of 81% (cell-free assay; competition with immobilised ligand; 1 µM).
`CC1CCCN1c1nccc(-c2cnn3ncccc23)n1` (centres unmarked) gave a remaining binding of 100% (binding; 1 µM).
The remaining binding of `C=CC(=O)N1CCC(C(=O)NCC(=O)N2CCN(c3nc(-c4cnc(N)nc4C(F)F)nc(N4CCOCC4)n3)CC2)CC1` is reported as 95% (binding; competition with immobilised ligand; 1 µM).
`CN(CCCC(F)(F)F)c1nccc(-c2cnn3ncccc23)n1` gave a remaining binding of 100% (binding; 1 µM).
With `O=C(Nc1c[nH]nc1C(=O)NC1CCNCC1)c1cc(F)cc(F)c1` the remaining binding was 91% (binding; competition with immobilised ligand; 1 µM).
